# Reference: publication PMC10405225 (Cancer chemotherapy and pharmacology, 2022)
# Key:
# [1] = intratumoral, T-ALL xenograft in immunodeficient mice ref 8; cited from earlier work
# BCL-XL = BCL-XL (Homo sapiens, UniProt Q07817); assay: BCL-XL degradation by western blot densitometry in SUP-T1 cells; assay type: cell-based; conditions: read-out: DC50 (concentration that degraded 50% of BCL-XL protein), 24 hrs of DT2216, western blot densitometry
# [2] = system: T-ALL cell lines other than SUP-T1; assay: Cell cytotoxicity assay; assay type: cell-based; conditions: Homo sapiens, SUP-T1, 48 h
# Outline: (§1)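 Human T-ALL lines grown in RPMI with 10% or 20% FBS at 37°C, 5% CO2. Plated 2×10^3–2×10^4 cells/well depending on doubling time, in quadruplicate. Test compound added from DMSO (≥1:1000 into medium) at varying concentrations; DMSO vehicle control. Exposure 48 h, then CCK-8 for 4 h at 37°C and A450 read. % survival derived; ≥3 independent experiments, mean ± SE.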
# BCL-2 or MCL-1 = assay type: cell-based, Human
# Outline: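 T-ALL cells were lysed before and after test-compound exposure. Western blots of 10 µg lysate were probed for BCL-2 and MCL-1, with β-actin as loading control. Band intensities were measured by densitometry and normalized to β-actin. Each blot was done twice with distinct protein preparations.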
# PEER T-ALL cells = assay: Cell cytotoxicity assay; assay type: cell-based; conditions: Homo sapiens, 48 h
# Outline: as §1
# SUP-T1 T-ALL cells = assay: Cell cytotoxicity assay; assay type: cell-based, Human
# Outline: as §1
# Chain of BCL-XL (Q07817 whole entry): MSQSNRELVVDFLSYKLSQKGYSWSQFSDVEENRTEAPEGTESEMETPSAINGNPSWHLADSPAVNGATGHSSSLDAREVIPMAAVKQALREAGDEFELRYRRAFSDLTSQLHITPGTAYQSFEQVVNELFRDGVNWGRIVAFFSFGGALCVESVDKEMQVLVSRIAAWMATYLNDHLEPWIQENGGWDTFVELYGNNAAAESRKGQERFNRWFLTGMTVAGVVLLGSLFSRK
structure (smiles),measurement,setting,value
Cc1ncsc1-c1ccc([C@H](C)NC(=O)[C@@H]2C[C@@H](O)CN2C(=O)[C@@H](NC(=O)CCCCCC(=O)N2CCN(CC[C@H](CSc3ccccc3)Nc3ccc(S(=O)(=O)NC(=O)c4ccc(N5CCN(CC6=C(c7ccc(Cl)cc7)CCC(C)(C)C6)CC5)cc4)cc3S(=O)(=O)C(F)(F)F)CC2)C(C)(C)C)cc1 [DT2216],DT2216 level achieved within a T-ALL xenografted tumor in vivo,[1],800 nM
same,DC50,BCL-XL,131 nM
same,IC50,[2],< 800 nM
same,Induction of BCL-2 or MCL-1 expression by DT2216,BCL-2 or MCL-1; any of the 13 T-ALL cell lines,not induced
same,Change in BCL-2 or MCL-1 protein levels after exposure to DT2216,BCL-2 or MCL-1; resistant SUP-T1 cells,no change
same,IC50,PEER T-ALL cells,305 nM
same,IC50,SUP-T1 T-ALL cells; 48 hrs,1490 nM
same,IC50,"SUP-T1 T-ALL cells; Homo sapiens, SUP-T1, 48 h",> 800 nM
